This is one part of a sample in which hits are shown more often than they occur.
A1 apoptosis 2 = A1 inhibitors via caspase activation, primary screen, cell-based, luminescence, HTS, two replicates | MEF A1-2A-BIM cells, caspase-Glo luminescence, 3 h; percent of clofoctol response, DMSO zero | caspase activation, % (concentration not given with the values) | 24,000 tested, under 10 active | AID 2465, 2010; in the data active = caspase activation above about 5.9%
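Test system – A1-2A-BIM-expressing MEF cells · Input – 2500 cells/well · Medium – RPMI-1640 growth medium with 10% FBS · Compound dosing – 50 nL pinned compound · Timing – 3 h compound exposure at 37 °C · Technique – Caspase-Glo luminescence (DEVD substrate) · Evaluation – Caspase-3/7 activity from luminescence increase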
T cruzi HTS = inhibitors of intracellular Trypanosoma cruzi, primary screen, cell-based, plate reader, single point, set 2. intracellular Trypanosoma cruzi in host cells. activity score (inhibition), % at 5.01 µM. hit rate 4.9% among 22,000; in the data active = activity score above about 55%;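 note: parasites and compound incubated about four days before reading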
INS-1E rescue = protection of INS-1E cells from cytokine death, primary screen, ATP luminescence, single point; INS-1E cytokine-induced death, 48 h; normalised: neutral wells 0, positive control 100; protection from cytokine-induced ATP loss, % at 10 µM; hit rate 0.1% among 20,000;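 active = mean replicate protection from cytokine-induced ATP loss at least 50% and at least 75% of replicates each reaching 50%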
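assay system = INS-1E rat insulinoma cells | amount = 8000 cells per well | medium = phenol-red-free RPMI with 5% fetal bovine serum | doses = one compound concentration, pin transfer | timing = 48 h cytokine plus compound treatment, 10 min reagent incubation | also added = IL-1β, TNF-α and IFN-γ cytokine mix | signal = CellTiter-Glo luminescence measuring cellular ATP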
Large screens that a line does not name were inactive.

COc1ccc(S(=O)(=O)Nc2ccc3c(c2)CC(=O)N([C@H](C)CO)C[C@H](C)[C@@H](CN(C)Cc2ccc(-c4ccccc4)cc2)O3)cc1	none (no result: T cruzi HTS, INS-1E rescue)
C[C@@H]1CN([C@H](C)CO)C(=O)Cc2cc(NC(=O)Nc3ccccc3)ccc2O[C@@H]1CN(C)Cc1ccc(Cl)c(Cl)c1	none (no result: A1 apoptosis 2)
C[C@@H]1CN([C@H](C)CO)C(=O)Cc2cc(NC(=O)Cc3ccccc3)ccc2O[C@@H]1CN(C)Cc1ccc(Cl)c(Cl)c1	T cruzi HTS 76.3
C[C@H]1CN([C@@H](C)CO)C(=O)Cc2cc(NS(=O)(=O)c3cccs3)ccc2O[C@@H]1CN(C)S(=O)(=O)c1ccc(F)cc1	none (no result: A1 apoptosis 2)
CC(C)NC(=O)N(C)C[C@@H]1Oc2ccc(NS(=O)(=O)c3cn(C)cn3)cc2C(=O)N([C@@H](C)CO)C[C@H]1C	none (no result: A1 apoptosis 2)
C[C@H](CO)N1C[C@H](C)[C@@H](CN(C)Cc2ccc(-c3ccccc3)cc2)Oc2c(NC(=O)NC3CCCCC3)cccc2C1=O	T cruzi HTS 68 (no result: A1 apoptosis 2)
C[C@H](CO)N1C[C@H](C)[C@@H](CN(C)Cc2ccc(-c3ccccc3)cc2)Oc2c(NC(=O)c3ccncc3)cccc2C1=O	T cruzi HTS 57 (no result: A1 apoptosis 2)
C[C@@H]1CN([C@@H](C)CO)C(=O)c2cccc(NC(=O)Nc3ccc(C(F)(F)F)cc3)c2O[C@@H]1CN(C)Cc1ccc(C(=O)Nc2ccccc2N)cc1	T cruzi HTS 78 (no result: A1 apoptosis 2)
COc1ccc(S(=O)(=O)Nc2ccc3c(c2)CC(=O)N([C@H](C)CO)C[C@@H](C)[C@@H](CN(C)Cc2ccc(Oc4ccccc4)cc2)O3)cc1	T cruzi HTS 70
C[C@@H]1CN([C@@H](C)CO)C(=O)CCCn2cc(nn2)CO[C@@H]1CN(C)S(C)(=O)=O	none (no result: A1 apoptosis 2, INS-1E rescue)
C[C@@H]1CCCCO[C@H](CN(C)Cc2ccc3c(c2)OCO3)[C@H](C)CN([C@@H](C)CO)C(=O)c2cc(NS(=O)(=O)c3ccccc3)ccc2O1	none (no result: T cruzi HTS, INS-1E rescue)
CNC[C@H]1Oc2ccc(NC(=O)Nc3ccc4c(c3)OCO4)cc2CC(=O)N([C@@H](C)CO)C[C@H]1C	none
C[C@@H]1CN([C@H](C)CO)C(=O)c2cccc(NC(=O)c3ccncc3)c2O[C@@H]1CN(C)Cc1ccc(C(=O)O)cc1	none
COc1ccc(NC(=O)Nc2ccc3c(c2)C(=O)N([C@H](C)CO)C[C@H](C)[C@H](CN(C)C(=O)Nc2ccc(C(F)(F)F)cc2)OCCCC[C@H](C)O3)cc1	none (no result: T cruzi HTS, INS-1E rescue)
C[C@@H]1CN([C@@H](C)CO)C(=O)Cc2cc(NC(=O)C3CC3)ccc2O[C@@H]1CN(C)Cc1ccc(Oc2ccccc2)cc1	none
C[C@@H]1CN([C@@H](C)CO)C(=O)c2cccc(NC(=O)Nc3ccc(C(F)(F)F)cc3)c2O[C@H]1CN(C)C(=O)NC1CCCCC1	none
Cc1ccc(S(=O)(=O)N(C)C[C@H]2Oc3ccc(NS(=O)(=O)c4cccs4)cc3CC(=O)N([C@H](C)CO)C[C@H]2C)cc1	T cruzi HTS 72.3
C[C@H]1CN([C@@H](C)CO)C(=O)c2cccc(NC(=O)Nc3ccc(C(F)(F)F)cc3)c2O[C@@H]1CN(C)C(=O)Nc1cccc2ccccc12	T cruzi HTS 66
Cc1noc(C)c1NC(=O)Nc1ccc2c(c1)C(=O)N([C@@H](C)CO)C[C@H](C)[C@H](CN(C)C(=O)Nc1ccc(F)cc1)O2	none
C[C@H]1CN([C@@H](C)CO)C(=O)c2cccc(NC(=O)Nc3ccc(C(F)(F)F)cc3)c2O[C@@H]1CN(C)C(=O)Nc1ccc(F)cc1	none
C[C@@H]1CN([C@@H](C)CO)C(=O)Cc2cc(NS(=O)(=O)c3ccc(F)cc3)ccc2O[C@@H]1CN(C)S(=O)(=O)c1ccc(Cl)cc1	T cruzi HTS 65 (no result: A1 apoptosis 2)
C[C@H](CO)N1C[C@H](C)[C@H](CN(C)Cc2ccc3c(c2)OCO3)Oc2c(NC(=O)c3cnccn3)cccc2C1=O	none (no result: A1 apoptosis 2)
COc1ccc(CN(C)C[C@H]2Oc3ccc(NC(=O)Nc4ccc(C(F)(F)F)cc4)cc3CC(=O)N([C@H](C)CO)C[C@H]2C)cc1	T cruzi HTS 74
C[C@H](CO)N1C[C@H](C)[C@H](CN(C)Cc2ccc(C(=O)Nc3ccccc3N)cc2)Oc2ccc(N(C)C)cc2C1=O	none
C[C@@H]1CN([C@H](C)CO)C(=O)Cc2cc(NC(=O)C3CC3)ccc2O[C@H]1CN(C)Cc1ccc(-c2ccccc2)cc1	none
C[C@@H]1CN([C@H](C)CO)C(=O)c2cc(NC(=O)CCCN(C)C)ccc2O[C@@H](C)CCCCO[C@@H]1CN(C)S(C)(=O)=O	none (no result: T cruzi HTS, INS-1E rescue)
C[C@H]1CN([C@@H](C)CO)C(=O)c2cc(NC(=O)C3CC3)ccc2O[C@H]1CN(C)Cc1ccncc1	none (no result: INS-1E rescue)
Cc1ccc(S(=O)(=O)Nc2ccc3c(c2)C(=O)N([C@@H](C)CO)C[C@@H](C)[C@H](CN(C)S(=O)(=O)c2cn(C)cn2)O3)cc1	none (no result: A1 apoptosis 2)
C[C@@H]1CN([C@@H](C)CO)C(=O)c2cccc(NC(=O)C3CCCCC3)c2O[C@H]1CN(C)C(=O)Nc1ccc(F)cc1	none

High-throughput results (PubChem)
